Results reported in ChEMBL document CHEMBL2321845, “Discovery of 4-Aryl-2-benzoyl-imidazoles as tubulin polymerization inhibitor with potent antiproliferative properties” (J Med Chem, 2013).
Active and inactive are the calls of the source. The rule behind the calls is not given here.

Tests used:
LNCaP = experiment: Cytotoxicity against human LNCAP cells assessed as growth inhibition after 96 hrs by SRB assay; format: functional, cell-based
In short: (§1)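 Plated at 1000–5000 cells/well depending on growth rate and treated with graded compound concentrations for 96 h, three to five replicates. Cell number was measured by SRB: 10% TCA fixation, 0.4% SRB staining, absorbance at 540 nm. IC50 relative to untreated control came from a nonlinear regression fit.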

PC-3 [1] = experiment: Cytotoxicity against human PC3 cells assessed as growth inhibition after 96 hrs by SRB assay; format: functional, cell-based; details: PC-3, 96 h; in short: as §1
DU-145 = experiment: Cytotoxicity against human DU145 cells assessed as growth inhibition after 96 hrs by SRB assay; format: functional, cell-based; details: Homo sapiens, DU-145, 96 h
A-375 = experiment: Cytotoxicity against human A375 cells assessed as growth inhibition after 48 hrs by SRB assay; format: functional, cell-based; details: A-375, 48 h
In short: (§2)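 Melanoma cells from ATCC, grown in DMEM with 10% FBS at 37°C under 5% CO2. Seeded at 1000–5000 cells/well according to growth rate and exposed to a range of compound concentrations for 48 h, in three to five replicates. Cells were fixed with 10% TCA, stained with 0.4% SRB and read at 540 nm.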

MDA-MB-435 = experiment: Cytotoxicity against human MDA-MB-435 cells assessed as growth inhibition after 48 hrs by SRB assay; format: functional, cell-based; details: MDA-MB-435, 48 h
[2] = Cytotoxicity against human MDA-MB-435/LCC6MDR1 cells assessed as growth inhibition after 48 hrs by SRB assay; format: functional, cell-based, MDA-MB-435/LCC6 MDR1; details: Homo sapiens, MDA-MB-435/LCC6 MDR1, 48 h
[3] = Cytotoxicity against human WM164 cells assessed as growth inhibition after 48 hrs by SRB assay; format: functional, cell-based; details: WM164, 48 h
In short: as §2, with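 “nm. IC50 (50% growth inhibition versus untreated control) was taken from nonlinear regression of % survival against concentration.” for “nm.”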

PC-3 [4] = experiment: Cell cycle arrest in human PC3 cells assessed as accumulation at G2/M phase after 24 hrs by propidium iodide staining based FACS analysis (reference value: 18%); format: functional
Bos taurus = species: Bos taurus; experiment: Competitive binding affinity to bovine brain tubulin after 1 hr by mass spectrometry binding assay in presence of colchicine; format: tissue-based
PPC-1 = experiment: Cytotoxicity against human PPC1 cells assessed as growth inhibition after 96 hrs by SRB assay; format: functional, cell-based; details: PPC-1, 96 h; in short: as §1
[5] = Resistance index, ratio of IC50 for human MDA-MB-435/LCC6 MDR1 cells to IC50 for human MDA-MB-435 cells; format: functional
Tubulin (Sus scrofa) = Tubulin (Sus scrofa) (UniProt P02554+P02550); experiment: Inhibition of pig brain tubulin polymerization measured every 1 min for 40 mins by microplate reader analysis
In short: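 Polymerization was followed with a fluorescence-enhanced tubulin polymerization assay kit.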

Tubulin (Sus scrofa), sequence (P02550 whole entry, looked up): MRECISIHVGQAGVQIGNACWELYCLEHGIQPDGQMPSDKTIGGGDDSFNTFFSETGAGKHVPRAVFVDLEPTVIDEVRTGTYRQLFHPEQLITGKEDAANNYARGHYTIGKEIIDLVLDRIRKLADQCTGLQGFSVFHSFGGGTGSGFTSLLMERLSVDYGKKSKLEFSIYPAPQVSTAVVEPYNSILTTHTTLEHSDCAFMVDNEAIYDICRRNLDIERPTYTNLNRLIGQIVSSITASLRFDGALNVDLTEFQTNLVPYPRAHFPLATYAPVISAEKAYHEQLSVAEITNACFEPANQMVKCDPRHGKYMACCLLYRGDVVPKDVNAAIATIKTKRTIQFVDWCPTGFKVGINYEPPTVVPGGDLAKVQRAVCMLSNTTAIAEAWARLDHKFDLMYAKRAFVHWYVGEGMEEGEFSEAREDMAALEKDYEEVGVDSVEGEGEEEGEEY
Tubulin (Sus scrofa), sequence (P02554 whole entry, looked up): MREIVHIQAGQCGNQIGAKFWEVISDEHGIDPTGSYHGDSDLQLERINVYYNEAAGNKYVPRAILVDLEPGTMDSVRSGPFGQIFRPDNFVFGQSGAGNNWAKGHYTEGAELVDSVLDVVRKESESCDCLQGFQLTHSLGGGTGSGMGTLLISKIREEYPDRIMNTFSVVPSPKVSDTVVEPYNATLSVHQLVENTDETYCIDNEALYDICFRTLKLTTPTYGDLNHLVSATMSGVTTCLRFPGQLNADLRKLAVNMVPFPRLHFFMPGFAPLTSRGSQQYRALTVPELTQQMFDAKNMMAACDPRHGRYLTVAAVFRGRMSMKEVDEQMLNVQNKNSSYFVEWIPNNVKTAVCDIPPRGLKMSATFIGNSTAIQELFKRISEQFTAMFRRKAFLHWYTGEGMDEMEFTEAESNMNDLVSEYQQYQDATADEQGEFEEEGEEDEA

Q: For `CCn1cc(-c2ccccc2)nc1C(=O)c1cc(OC)c(OC)c(OC)c1`, which IC50 (LNCaP) is on record?
A: The IC50 was 29 nM.

Q: What about the IC50 (PC-3 [1]) of the same compound?
A: Its IC50 is 25 nM.

Q: And the IC50 (DU-145)?
A: Its IC50 is 66 nM.

Q: What about the IC50 (A-375) of the same compound?
A: The IC50 was 28 nM.

Q: And the IC50 (MDA-MB-435)?
A: Its IC50 is 26 nM.

Q: What about the IC50 [2] of the same compound?
A: Its IC50 is 33 nM.

Q: And the IC50 [3]?
A: Its IC50 is 16 nM.

Q: And the Activity (PC-3 [4])?
A: The Activity was “Dose-dependent effect”.

Q: What about the Activity (PC-3 [4]; record 2) of the same compound?
A: Its Activity is “<=70%”.

Q: With `COc1cc(C(=O)c2nc(-c3ccccc3)c[nH]2)cc(OC)c1OC` as the compound, how does the Activity (Bos taurus) read?
A: Its Activity is “Active”.

Q: What about the IC50 (LNCaP) of the same compound?
A: Its IC50 is 6 nM.

Q: And the IC50 (PC-3 [1])?
A: The IC50 was 14 nM.

Q: What about the IC50 (PPC-1) of the same compound?
A: Its IC50 is 13 nM.

Q: What about the IC50 (DU-145) of the same compound?
A: The IC50 was 22 nM.

Q: And the IC50 (A-375)?
A: Its IC50 is 9 nM.

Q: What about the IC50 (MDA-MB-435) of the same compound?
A: Its IC50 is 24 nM.

Q: And the IC50 [2]?
A: Its IC50 is 11 nM.

Q: And the IC50 [3]?
A: The IC50 was 14 nM.

Q: And the Activity (PC-3 [4])?
A: Its Activity is “Dose-dependent effect”.

Q: What about the Activity (PC-3 [4]; record 2) of the same compound?
A: The Activity was “<=70%”.

Q: And the “Ratio IC50” value [5]?
A: The value was 0.5.

Q: What about the inhibition (Tubulin (Sus scrofa)) of the same compound?
A: The inhibition was “Active”.

Q: What does the source list for `COc1cc(C(=O)c2nc(-c3ccccc3)cn2C)cc(OC)c1OC`?
A: IC50 (PC-3 [1]): 16 nM; IC50 (PPC-1): 13 nM; IC50 (DU-145): 26 nM; IC50 (A-375): 9 nM; IC50 (MDA-MB-435): 16 nM; IC50 [2]: 18 nM; IC50 [3]: 33 nM; Activity (PC-3 [4]): Dose-dependent effect; Activity (PC-3 [4]; record 2): <=70%; inhibition (Tubulin (Sus scrofa)): Active

Q: For `CC[C@]1(O)C[C@@H]2CN(CCc3c([nH]c4ccccc34)[C@@](C(=O)OC)(c3cc4c(cc3OC)N(C)[C@H]3[C@@](O)(C(=O)OC)[C@H](OC(C)=O)[C@]5(CC)C=CCN6CC[C@]43[C@@H]65)C2)C1`, which Activity (Bos taurus) is on record?
A: Its Activity is “inactive”.

Q: What about the inhibition (Tubulin (Sus scrofa)) of the same compound?
A: The inhibition was “Dose-dependent effect”.

Q: Which Activity (Bos taurus) does the source give for `COc1cc(C(=O)c2nc(-c3ccccc3)cn2-c2ccccn2)cc(OC)c1OC` here?
A: Its Activity is “Active”.

Q: What about the IC50 (LNCaP) of the same compound?
A: The IC50 was 20 nM.

Q: What about the IC50 (PPC-1) of the same compound?
A: Its IC50 is 8 nM.

Q: And the IC50 (DU-145)?
A: Its IC50 is 37 nM.

Q: And the IC50 (A-375)?
A: Its IC50 is 14 nM.

Q: And the IC50 (MDA-MB-435)?
A: The IC50 was 11 nM.

Q: And the IC50 [2]?
A: Its IC50 is 15 nM.

Q: What about the IC50 [3] of the same compound?
A: Its IC50 is 6 nM.

Q: What does the source list for `COc1cc(C(=O)c2nc(-c3ccc(C(F)(F)F)cc3)c[nH]2)cc(OC)c1OC`?
A: IC50 (LNCaP): 47 nM; IC50 (PC-3 [1]): 93 nM; IC50 (PPC-1): 74 nM; IC50 (DU-145): 210 nM; IC50 (A-375): 123 nM; IC50 (MDA-MB-435): 120 nM; IC50 [2]: 175 nM; IC50 [3]: 143 nM; Ratio IC50 [5]: 0.8

Q: Which IC50 (LNCaP) does the source give for `COc1cc(C(=O)c2nc(-c3ccc(Br)cc3)c[nH]2)cc(OC)c1OC` here?
A: The IC50 was 15 nM.

Q: What about the IC50 (PC-3 [1]) of the same compound?
A: The IC50 was 33 nM.

Q: And the IC50 (DU-145)?
A: The IC50 was 66 nM.

Q: And the IC50 (A-375)?
A: The IC50 was 29 nM.

Q: And the IC50 (MDA-MB-435)?
A: The IC50 was 58 nM.

Q: What about the IC50 [2] of the same compound?
A: The IC50 was 43 nM.

Q: What about the IC50 [3] of the same compound?
A: Its IC50 is 31 nM.

Q: What about the Activity (PC-3 [4]) of the same compound?
A: Its Activity is “Dose-dependent effect”.

Q: And the Activity (PC-3 [4]; record 2)?
A: Its Activity is “<=70%”.
